By inhibition in vivo is commonly meant the percentage by which the read-out fell short of the control.

5 compounds from ChEMBL document CHEMBL1914430, “Synthesis of some new 1,3,5-trisubstituted pyrazolines bearing benzene sulfonamide as anticancer and anti-inflammatory agents” (Bioorg Med Chem Lett, 2011) can be followed below.

Molecules are shown by their SMILES. The source made the active and inactive calls. No cut-off for these calls is given here.

In data set [1] the test system is Rattus norvegicus. The data set is described as follows: Antiinflammatory activity in Wistar rat assessed as inhibition of carrageenan-induced hind paw edema at 20 mg/kg, po administered 30 mins before carrageenan challenge measured after 3 hrs by plethysmometer. The format is functional. An outline of the steps: (§1)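 Wistar rats of either sex, 150–175 g, fasted 16 h, n = 6 per group. Compound given orally at 20 mg/kg as a suspension in 1% CMC in water (10 mL/kg); controls got vehicle only. After 30 min, 0.1 mL of 1% carrageenan in saline was injected subplantar into the left hind paw. Paw volume was measured by plethysmometer at 0, 3 and 5 h. Inhibition = (1 − Vt/Vc) × 100, reported as mean ± SEM.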

In data set [2] the test system is Rattus norvegicus. The data set is described as follows: Antiinflammatory activity in Wistar rat assessed as inhibition of carrageenan-induced hind paw edema at 20 mg/kg, po administered 30 mins before carrageenan challenge measured after 5 hrs by plethysmometer. It counts as functional. An outline of the steps:
as §1
Background: In the carrageenan paw model, swelling and tenderness develop within hours.

The test system of data set [3] is Rattus norvegicus. Kind of data set: Toxicity in Wistar rat assessed as appearance of ulcerogenic lesions in stomach at 60 mg/kg, po. Further details: dose 60 mg/kg, route oral. As to conditions: in vivo. The format is organism-based. In a few lines:
(§2)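 Wistar rats, 160–220 g, fasted 24 h, six per group. Compound given orally at 60 mg/kg as a suspension in 1% w/v CMC (10 mL/kg); controls got vehicle only. Animals were killed under ether anaesthesia 6 h after treatment, and stomachs were opened along the greater curvature and examined for lesions and bleeding.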

The subject of data set [4] is Rattus norvegicus. Kind of data set: Toxicity in Wistar rat assessed as appearance of ulcerogenic bleeding in stomach at 60 mg/kg, po. As to conditions: in vivo. It counts as organism-based. Further details: dose 60 mg/kg, route oral. In a few lines:
as §2

The target of data set [5] is Prostaglandin G/H synthase 1 (Bos taurus) (UniProt O62664). The data set is described as follows: Inhibition of bovine COX1 assessed as PGE2 production preincubated for 10 mins by ELISA. In a few lines:
(§3)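 In vitro inhibition of bovine COX-1 and COX-2 measured with a COX inhibitor screening kit, following the Gierse et al. method.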
A general note: In an ELISA, binding on a coated surface is turned into a signal by an enzyme label.

The target of data set [6] is Prostaglandin G/H synthase 2 (Bos taurus) (UniProt O62698). The data set is described as follows: Inhibition of bovine COX2 assessed as PGE2 production preincubated for 10 mins by ELISA. An outline of the steps: as §3
Prostaglandin G/H synthase 2 (Bos taurus), sequence (O62698 whole entry): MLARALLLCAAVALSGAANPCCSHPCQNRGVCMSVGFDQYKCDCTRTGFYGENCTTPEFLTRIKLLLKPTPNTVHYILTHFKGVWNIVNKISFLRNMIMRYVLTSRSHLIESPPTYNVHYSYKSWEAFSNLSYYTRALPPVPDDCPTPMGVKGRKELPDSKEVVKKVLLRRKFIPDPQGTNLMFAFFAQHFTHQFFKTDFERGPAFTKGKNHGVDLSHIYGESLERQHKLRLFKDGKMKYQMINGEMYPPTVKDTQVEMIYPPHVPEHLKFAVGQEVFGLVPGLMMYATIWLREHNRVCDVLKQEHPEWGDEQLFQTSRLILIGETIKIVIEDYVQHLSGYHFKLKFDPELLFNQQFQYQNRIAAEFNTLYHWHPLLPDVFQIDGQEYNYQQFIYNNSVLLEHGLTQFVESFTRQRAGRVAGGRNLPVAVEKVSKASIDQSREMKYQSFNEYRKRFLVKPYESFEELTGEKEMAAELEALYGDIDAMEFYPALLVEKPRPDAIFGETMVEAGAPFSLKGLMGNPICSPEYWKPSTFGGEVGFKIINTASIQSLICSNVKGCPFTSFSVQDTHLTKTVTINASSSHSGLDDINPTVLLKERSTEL

Prostaglandin G/H synthase 1 (Bos taurus), sequence (O62664 whole entry): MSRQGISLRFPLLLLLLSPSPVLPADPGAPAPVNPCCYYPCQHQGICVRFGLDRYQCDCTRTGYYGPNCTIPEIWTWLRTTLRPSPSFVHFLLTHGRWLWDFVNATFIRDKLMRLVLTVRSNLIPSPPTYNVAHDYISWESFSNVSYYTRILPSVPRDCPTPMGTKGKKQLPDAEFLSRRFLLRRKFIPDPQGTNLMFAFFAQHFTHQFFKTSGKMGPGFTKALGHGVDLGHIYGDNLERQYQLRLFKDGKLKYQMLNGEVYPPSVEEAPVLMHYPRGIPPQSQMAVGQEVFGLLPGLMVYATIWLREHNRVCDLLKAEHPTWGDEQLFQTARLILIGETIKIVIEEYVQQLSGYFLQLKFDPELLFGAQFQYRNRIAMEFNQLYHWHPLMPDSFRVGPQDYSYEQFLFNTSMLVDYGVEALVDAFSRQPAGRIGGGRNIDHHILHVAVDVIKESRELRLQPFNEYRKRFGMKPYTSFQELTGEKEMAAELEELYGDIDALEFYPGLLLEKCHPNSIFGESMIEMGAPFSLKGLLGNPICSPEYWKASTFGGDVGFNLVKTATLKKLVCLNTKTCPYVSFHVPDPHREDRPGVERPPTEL

Regarding `COc1cc(C)c(Cl)cc1C1=NN(c2ccc(S(N)(=O)=O)cc2)C(c2cc(OC)c(OC)c(OC)c2)C1` (centres undefined), the inhibition in vivo at 20 mg/kg in the data set on Rattus norvegicus [1] was found to be 34.2%; with Rattus norvegicus [2], 21.4%.

For the compound `COc1cc(C)c(Cl)cc1C1=NN(c2ccc(S(N)(=O)=O)cc2)C(c2cccc(O)c2)C1` (centres undefined), the inhibition in vivo at 20 mg/kg in the data set with Rattus norvegicus [1] came to 39.5%; with Rattus norvegicus [2], 16.7%.

Take `COc1cc(C)c(Cl)cc1C1=NN(c2ccc(S(N)(=O)=O)cc2)C(/C=C/c2ccccc2)C1` (centres undefined): the values for the inhibition in vivo at 20 mg/kg in the data set on Rattus norvegicus [1] and in the data set on Rattus norvegicus [2] were 55.3% and 52.4%, respectively.

For the compound `COc1cc(C)c(Cl)cc1C1=NN(c2ccc(S(N)(=O)=O)cc2)C(c2ccc(N(C)C)cc2)C1` (centres undefined), the inhibition in vivo at 20 mg/kg in the data set with Rattus norvegicus [1] was 78.9%; in the data set on Rattus norvegicus [2] it was 95.2%. Also, the Activity entry with Rattus norvegicus [3] and with Rattus norvegicus [4] was “Non-toxic” throughout. In addition, the inhibition result in data set [5] was “inactive”. In addition, the inhibition result in data set [6] was “Active”.

Take `Cc1cc(O)c(C2=NN(c3ccc(S(N)(=O)=O)cc3)C(c3ccc(Cl)cc3)C2)cc1Cl` (centres undefined): the inhibition in vivo at 20 mg/kg in the data set with Rattus norvegicus [1] was found to be 65.8%; in the data set with Rattus norvegicus [2] it was 71.4%.
